Values after ≈ are worked out from the molar mass of the structure shown.
Assays:
Cathepsin K = target: T1, Cathepsin K (Homo sapiens, UniProt P43235); assay: Inhibition of human recombinant CatK assessed as suppression of enzyme-mediated Z-Phe-Arg-AMC cleavage incubated for 1 hrs by QFRET assay
T1 sequence (P43235 whole entry): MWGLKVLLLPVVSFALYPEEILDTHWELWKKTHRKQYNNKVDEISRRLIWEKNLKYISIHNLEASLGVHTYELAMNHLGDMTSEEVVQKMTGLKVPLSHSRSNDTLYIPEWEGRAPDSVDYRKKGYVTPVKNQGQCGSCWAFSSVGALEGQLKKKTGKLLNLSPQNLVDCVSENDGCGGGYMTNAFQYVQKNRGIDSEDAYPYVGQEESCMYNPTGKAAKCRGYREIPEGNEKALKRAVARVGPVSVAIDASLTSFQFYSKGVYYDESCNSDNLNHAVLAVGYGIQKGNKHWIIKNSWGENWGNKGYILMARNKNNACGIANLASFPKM

Procathepsin L = Procathepsin L (Homo sapiens, UniProt P07711); assay: Inhibition of human recombinant CatL assessed as suppression of enzyme-mediated Z-Phe-Arg-AMC cleavage by QFRET assay
Procathepsin L, sequence (P07711 whole entry): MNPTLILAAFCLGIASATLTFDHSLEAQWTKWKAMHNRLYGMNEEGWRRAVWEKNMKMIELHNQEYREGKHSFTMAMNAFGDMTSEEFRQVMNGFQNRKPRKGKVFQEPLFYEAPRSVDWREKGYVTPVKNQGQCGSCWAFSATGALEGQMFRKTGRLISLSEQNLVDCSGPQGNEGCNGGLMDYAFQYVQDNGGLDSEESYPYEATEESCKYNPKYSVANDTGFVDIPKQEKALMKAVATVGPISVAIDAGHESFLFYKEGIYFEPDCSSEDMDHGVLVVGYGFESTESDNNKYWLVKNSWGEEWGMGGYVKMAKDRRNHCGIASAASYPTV
In short: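 Recombinant human Cat L at 0.1 nM final was preincubated with compound for 30 min, then Z-Phe-Arg-AMC (10 μM final) was added. QFRET cleavage was run 1 h at room temperature and stopped with acetic acid. Fluorescence read at ex 360/em 425 nm; IC50 by variable-slope nonlinear regression.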

Cathepsin S = Cathepsin S (Homo sapiens, UniProt P25774); assay: Inhibition of human recombinant CatS assessed as suppression of enzyme-mediated Z-Val-Val-Arg-AMC cleavage by QFRET assay
Cathepsin S, sequence (P25774 whole entry): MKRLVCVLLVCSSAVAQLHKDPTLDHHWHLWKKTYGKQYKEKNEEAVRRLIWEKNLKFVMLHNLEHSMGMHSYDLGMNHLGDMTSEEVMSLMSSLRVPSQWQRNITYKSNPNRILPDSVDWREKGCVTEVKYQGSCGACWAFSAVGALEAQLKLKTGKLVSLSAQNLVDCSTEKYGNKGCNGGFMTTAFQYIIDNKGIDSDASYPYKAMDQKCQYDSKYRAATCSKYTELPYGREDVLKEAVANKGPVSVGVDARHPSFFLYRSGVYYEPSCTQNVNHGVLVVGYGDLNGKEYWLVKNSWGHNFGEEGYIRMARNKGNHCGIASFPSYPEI
In short: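 Recombinant human Cat S at 0.5 nM final was preincubated with compound for 30 min at room temperature. Z-Val-Val-Arg-AMC (100 μM final) was added in potassium phosphate buffer, pH 6.4, incubated 1 h, then stopped with acetic acid. AMC fluorescence read at ex 360/em 425 nm; IC50 by nonlinear regression.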

Cathepsin B = Cathepsin B (Homo sapiens, UniProt P07858); assay: Inhibition of human recombinant CatB assessed as suppression of enzyme-mediated Z-Arg-Arg-AMC cleavage by QFRET assay
In short: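 Recombinant human Cat B at 0.5 nM final was preincubated with compound for 30 min at room temperature. Z-Arg-Arg-AMC (100 μM final) was added in potassium phosphate buffer, pH 6.4, incubated 1 h, then stopped with acetic acid. Fluorescence read at ex 360/em 425 nm with background correction; IC50 by nonlinear regression.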

[1] = Lipophilicity, log D of the compound at pH 7.4; settings: buffer
[2] = Intrinsic clearance in human liver microsomes assessed as metabolic turnover
[3] = Aqueous solubility of the compound at pH 7.4; settings: buffer
[4] = Intrinsic clearance in rat hepatocytes assessed as metabolic turnover measured per 10^6 cells; assay type: ADME, cell-based, Hepatocyte
In short: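 Intrinsic clearance from in vitro hepatocyte incubation, expressed in μL/min/10⁶ cells. Each value is the mean of at least n = 2 experiments.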

[5] = Oral bioavailability in Alderley Park Han Wistar rat at 2.0 mg/kg administered as single dose; assay type: ADME, organism-based; settings: in vivo
In short: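 Fed male Alderley Park Han Wistar rats dosed po at 2.0 mg/kg as a suspension in 5% DMSO/95% HPMC/TWEEN; iv reference dose 2.0 mg/kg in 40% DMA/water. Single doses, at least two experiments of two animals each.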

[6] = Fraction unbound at serum; assay type: ADME, cell-free
In short: (§1)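 Serum or plasma protein binding reported as percentage free. Each value is the mean of at least n = 2 experiments.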

[7] = Intrinsic clearance in rat liver microsomes assessed as metabolic turnover
[8] = Volume of distribution at steady state in Alderley Park Han Wistar rat at 2.0 mg/kg, po and 2.0 mg/kg, iv administered as single dose; assay type: ADME, organism-based; settings: in vivo, read-out: Vdss
In short: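 Male Alderley Park Han Wistar rats, fed. Given single iv dose of 2.0 mg/kg as a solution in 40% DMA/water and single po dose of 2.0 mg/kg as a suspension in 5% DMSO/95% HPMC/TWEEN. At least two experiments, each with two animals.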

[9] = Volume of distribution at steady state in Beagle dog at 1.0 mg/kg, po and 1.0 mg/kg, iv administered as single dose; assay type: ADME, organism-based, Canis lupus familiaris; settings: in vivo, read-out: Vdss
In short: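 Beagle dogs, fasted. Given single iv dose of 1.0 mg/kg as a solution in 10% DMSO/90% Sorensons and single po dose of 1.0 mg/kg as a suspension in 5% DMSO/95% HPMC/TWEEN. At least two experiments, each with two animals.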

[10] = Fraction unbound in human serum; assay type: ADME, cell-free; in short: as §1
[11] = Fraction unbound in dog serum; assay type: ADME, cell-free, Canis lupus familiaris; in short: as §1
[12] = Fraction unbound in rat serum; assay type: ADME, cell-free; in short: as §1
[13] = Oral bioavailability in Beagle dog at 1.0 mg/kg administered as single dose; settings: in vivo
Homo sapiens = organism: Homo sapiens; assay: Selectivity ratio of IC50 for human recombinant CatS to IC50 for human recombinant CatK
In short: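 Quenched-FRET cleavage assays with in-house recombinant human enzymes at 0.5 nM final. Cat K used 50 μM Z-Phe-Arg-AMC at pH 5.5 (acetate/EDTA). Cat S used 100 μM Z-Val-Val-Arg-AMC at pH 6.4 (potassium phosphate). Compounds were preincubated 30 min at RT, then reacted 1 h, stopped with acetic acid and read at ex 360/em 425 nm. Twelve concentrations; IC50s from variable-slope nonlinear regression; ratio Cat S/Cat K.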

[14] = Intrinsic clearance in dog hepatocytes assessed as metabolic turnover measured per 10^6 cells
[15] = Half life in Alderley Park Han Wistar rat at 2.0 mg/kg, iv administered as single dose; settings: in vivo
[16] = Half life in Beagle dog at 1.0 mg/kg, iv administered as single dose; settings: in vivo
[17] = Intrinsic clearance in human hepatocytes assessed as metabolic turnover measured per 10^6 cells
in vivo [18] = settings: Alderley Park Han Wistar, rat, plasma, iv, 2 mg/kg
in vivo [19] = settings: Beagle, dog, plasma, iv, 1 mg/kg

Compound	IC50 (Cathepsin K) [nM]	IC50 (Procathepsin L; read-out: IC50) [nM]	IC50 (Cathepsin S) [nM]	IC50 (Cathepsin B) [nM]	logD [1]	microsomal CLint [2] [µL/min/mg]	solubility [3] [µM]	hepatocyte CLint [4] [µL/min/1e6 cells]	bioavailability [5] [%]	microsomal CLint [7] [µL/min/mg]	IC50 (Procathepsin L)	further results
N#CC1(NC(=O)[C@@H]2CCCC[C@H]2C(=O)N2CCc3oc4ccccc4c3C2)CC1	25				3		580 (≈ 227 µg/mL)		0	> 350		fraction unbound [6]: 0.12
COc1ccc2[nH]c3c(c2c1)CN(C(=O)[C@@H]1CCCC[C@H]1C(=O)NC1(C#N)CC1)CC3			> 4000	> 2900	2.4	29	822 (≈ 346 µg/mL)	20			Not Active	
N#CC1(NC(=O)[C@@H]2CCCC[C@H]2C(=O)N2CCc3[nH]c4ccccc4c3C2)CC1	1		> 4000	> 2900	2.7	26	910 (≈ 355 µg/mL)		8.2	143	Not Active	fraction unbound [6]: 0.23
Cc1cccc2c3c([nH]c12)CCN(C(=O)[C@@H]1CCCC[C@H]1C(=O)NC1(C#N)CC1)C3	3		> 4000	> 2900	3	25	510 (≈ 206 µg/mL)			179	Not Active	
CCOc1cccc2c3c([nH]c12)CCN(C(=O)[C@@H]1CCCC[C@H]1C(=O)NC1(C#N)CC1)C3	< 1		> 4000	> 2900	3.1	13	300 (≈ 130 µg/mL)			62	Not Active	
CS(=O)(=O)c1cccc2c3c([nH]c12)CCN(C(=O)[C@@H]1CCCC[C@H]1C(=O)NC1(C#N)CC1)C3	17		> 4000	> 2900	1.7	4	1600 (≈ 750 µg/mL)			23	Not Active	
CS(=O)(=O)c1ccc2[nH]c3c(c2c1)CN(C(=O)[C@@H]1CCCC[C@H]1C(=O)NC1(C#N)CC1)CC3			> 4000	> 2900		14	193 (≈ 90.4 µg/mL)	3.5			Not Active	
N#CC1(NC(=O)[C@@H]2CCCC[C@H]2C(=O)N2CCc3[nH]c4ccc(F)cc4c3C2)CC1	< 1	> 40000	> 4000	3520	3	41	580 (≈ 237 µg/mL)	126	3.8	> 250		hepatocyte CLint [14]: 6.7 µL/min/1e6 cells; Vd [8]: 2.3 L/kg; Vd [9]: 1.2 L/kg; half-life [15]: 0.6 h; half-life [16]: 1.8 h; fraction unbound [10]: 0.14; hepatocyte CLint [17]: < 2.5 µL/min/1e6 cells; fraction unbound [11]: 0.13; fraction unbound [12]: 0.16; clearance (in vivo [18]): 63 mL/min/kg; clearance (in vivo [19]): 10 mL/min/kg; bioavailability [13]: 82%

The next lines start with results.

IC50 (Cathepsin K) [nM]	IC50 (Procathepsin L; read-out: IC50) [nM]	IC50 (Cathepsin S) [nM]	IC50 (Cathepsin B) [nM]	logD [1]	microsomal CLint [2] [µL/min/mg]	solubility [3] [µM]	hepatocyte CLint [4] [µL/min/1e6 cells]	bioavailability [5] [%]	microsomal CLint [7] [µL/min/mg]	IC50 (Procathepsin L)	Compound	further results
37	> 40000	2070	7630	-0.1	7.9	3560 (≈ 1040 µg/mL)	< 2				CN1CCN(C(=O)[C@@H]2CCCC[C@H]2C(=O)NCC#N)CC1	
1		> 4000	> 2900	2.1		1500 (≈ 587 µg/mL)		12		Not Active	N#CC1(NC(=O)[C@@H]2CCCC[C@H]2C(=O)N2CCc3[nH]c4ncccc4c3C2)CC1	Vd [8]: 1.6 L/kg; Vd [9]: 0.9 L/kg; fraction unbound [10]: 0.33; fraction unbound [11]: 0.38; fraction unbound [12]: 0.42; bioavailability [13]: 59%
257	> 40000	3700	9820	< 0.5	5.1	> 4600			< 2		CN(C)C(=O)[C@@H]1CCCC[C@H]1C(=O)NCC#N	Ratio IC50 (Homo sapiens): 14
7	> 100000	1030	455	1.8	7.7	640 (≈ 227 µg/mL)			115		N#CCNC(=O)[C@@H]1CCCC[C@H]1C(=O)N1CCN(c2ccccc2)CC1	
